Compound activity as filed in PubChem.
Apaf-1 inh: inhibitors of human Apaf-1 apoptosome | O14727 | reconstituted apoptosome caspase-3 activity, DEVD-Rh110 fluorescence | inhibition, % at 20 µM | 330,000 tested, 0.71% active | AID 489030; active = inhibition of at least 40% at 20 µM
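System – cell-free apoptosome with Apaf-1, procaspase-3 and caspase-9 · Buffer or medium – pH 7.5 Hepes buffer with CHAPS, BSA, DTT · Also added – cytochrome c with DEVD-Rh110 · Times – 30 min compound preincubation, 50 min activation, room temperature · Technique – Rh110 fluorescence intensity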
Mdm2-MdmX inh: disrupts the human Mdm2-MdmX interaction; O15151+Q00987; SaOS-2 split-luciferase Mdm2/MdmX complementation, luminescence; inhibition, % at 8 µM; 330,000 tested, 3% active; AID 485346;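 active = inhibition of at least 50% at 8 µM in the primary screen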
UBC13 inh: inhibitors of human UBC13 polyubiquitin chain formation; 330,000 tested, 0.47% active; P61088; TR-FRET; AID 485273; inhibition, % at 20 µM; in the data active = inhibition above about 45%, passing the limit was not always enough
UPR CHOP act: activators of apoptotic arm of unfolded protein response (CHOP); CHO-CHOP luciferase reporter, UPR activation, luminescence; percent of tunicamycin response over DMSO baseline; activation, % at 10 µM; 330,000 tested, 0.34% active; AID 449763;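 active = at 10 µM dose, activation of 40% or more, normalized to positive control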
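measured by = luciferase luminescence | assay system = CHO-CHOP cells, stable luciferase reporter of PERK-eIF2a-CHOP signalling | amount = 500 reporter cells seeded per well | timing = 6 h compound exposure at 37 °C after overnight seeding | controls = positive tunicamycin 10 µg/mL, negative DMSO alone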
XBP1 UPR activ: adaptive UPR (XBP1) activation; CHO-XBP1 luciferase reporter, IRE1-XBP1 UPR activation, luminescence; percent of tunicamycin response, DMSO as zero; activation, % at 20 µM; 330,000 tested, 0.33% active; AID 463104;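 active = versus positive control, 20 µM dose yields 30% or more activation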
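Assay system: IRE1-XBP1 luciferase reporter CHO line. Input: 1000 cells/well. Buffer or medium: F12 with 10% serum. Doses: 20 µM, 1% DMSO. Times: overnight seeding at 37 °C, 6 h compound treatment at 37 °C. Technique: Steady-Glo luciferase glow luminescence, 10 min after reagent addition.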
Mdm2-MdmX conf: human Mdm2/MdmX binding inhibition, confirmed; shares compounds with Mdm2-MdmX inh; luminescent assay; inhibition, % at 8 µM; 10,000 tested, 55% active; in the data active = inhibition above about 40%
FLuc counter: full-length luciferase inhibition in Mdm2/MdmX counter-screen. SaOS-2 full-length luciferase counterscreen, luminescence. inhibition, % at 8 µM. shares compounds with Mdm2-MdmX inh. 6,200 tested, 77% active;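 active = mean inhibition at 8 µM reaching about 37%, which flags the compound as non-specific, limit read from the data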;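 note: p53-null SaOS-2 cells with luciferase driven by a doxycycline-inducible promoter; compound on cells about two nights before reading with doxycycline added after day one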
Apaf-1 inh conf: Apaf-1 inhibition, single-dose confirmed; inhibition, % at 20 µM; reconstituted apoptosome, caspase-3 DEVD-Rh110 fluorescence; AID 504614; 1,800 tested, 25% active; shares compounds with Apaf-1 inh;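 active = mean inhibition of at least 40% at 20 µM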
Rh110 interf inh: counter-screen for Apaf-1 inhibitors: fluorescence interference. Rh110 fluorescence interference, quenched caspase reaction. shares compounds with Apaf-1 inh. 1,800 tested, under 10 active. activation (fluorescence interference), % at 20 µM;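 active = signal rise of 40% or more at 20 µM, treated as a fluorescence artifact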
Fluor interf inh: Apaf-1 inhibitor counter-screen fluorescence artifact. 460 tested, under 10 active. IC50, µM. shares compounds with Apaf-1 inh. AID 588538. fluorescence interference counterscreen, Apaf-1 assay format; call rule not given here
Large screens that a line does not name were inactive (follow-up assays come after a bar, where shown); ! = repeats disagree. This is a sample that favours compounds with a hit; in the whole collection about 4.1% have one here.

Cc1nc2c(=O)n(C)c(=O)nc-2n(C)n1	Apaf-1 inh 99, Mdm2-MdmX inh 74 | Mdm2-MdmX conf 58 | FLuc counter inactive | Apaf-1 inh conf 100 | Rh110 interf inh inactive | Fluor interf inh inactive
Clc1ccc2c(c1)C(OC1CN3CCC1CC3)c1ccccc1CS2 (configuration not stated)	Mdm2-MdmX inh 64.4 | Mdm2-MdmX conf inactive | FLuc counter 61.3
CN(C)c1ccc(C(=O)c2ccc(N(C)C)cc2)cc1	none
O=c1[nH]c2ccccc2n1C1CCN(CCCC(c2ccc(F)cc2)c2ccc(F)cc2)CC1	Apaf-1 inh 56, Mdm2-MdmX inh 66 | Mdm2-MdmX conf inactive | Apaf-1 inh conf inactive | Rh110 interf inh inactive
COc1cccc(CC(=O)N(C)C2CCCN(Cc3ccccc3F)C2)c1 (configuration not stated)	none
CNc1ccc2nc3ccccc3[n+](C)c2c1	Apaf-1 inh 89, Mdm2-MdmX inh 83 | Mdm2-MdmX conf 50 | FLuc counter inactive | Apaf-1 inh conf 62 | Rh110 interf inh inactive | Fluor interf inh inactive
Nc1c(C(=O)OCC2CCCO2)c2nc3ccccc3nc2n1Cc1cccs1 (configuration not stated)	Apaf-1 inh 56 | Apaf-1 inh conf inactive | Rh110 interf inh inactive
NC1CCc2cc(O)c(O)cc2C1 (configuration not stated)	none
O=c1c2ccccc2nc(-c2ccccc2)n1-c1cccnc1	none
O=C1C(=O)c2ccccc2-c2ccccc21	Apaf-1 inh 99, Mdm2-MdmX inh 99 | Mdm2-MdmX conf 100 | FLuc counter inactive | Apaf-1 inh conf 99 | Rh110 interf inh inactive | Fluor interf inh inactive
CC[C@@H](CO)NC(=O)[C@@H]1C=C2c3cccc4c3c(cn4C)C[C@H]2N(C)C1	Apaf-1 inh 69! | Apaf-1 inh conf inactive | Rh110 interf inh inactive
C[C@]12CCC(=O)C[C@H]1CC[C@@H]1[C@@H]2CC[C@]2(C)[C@@H](O)CC[C@@H]12	none
c1cncc(C2Nc3cccc4cccc(c34)N2)c1	Apaf-1 inh 42 | Apaf-1 inh conf inactive | Rh110 interf inh inactive
CCOC(=O)C(C)(CC)NC(=O)CSP(=S)(OCC)OCC (configuration not stated)	none
CCCCCn1c(NC(=O)c2ccco2)c(C(=O)OCC)c2nc3ccccc3nc21	Apaf-1 inh 92 | Apaf-1 inh conf 49 | Rh110 interf inh inactive | Fluor interf inh inactive
CCCCCn1c(=O)c(C(=O)Nc2cc(C)ccn2)c(O)c2ccccc21	none
CCN1C[C@@]2(COC)C3[C@@H](OC)[C@H]4[C@@H]1[C@@]3(C1C[C@@]3(O)[C@H](OC(=O)c5ccccc5)C1[C@]4(OC(C)=O)[C@@H](O)[C@H]3OC)[C@@H](OC)C[C@H]2O (some centres not stated)	none
CC(C)c1oc(=O)cc2c1[C@@H](O)[C@H]1OC(=O)[C@@]3(C)C[C@@H](O)[C@@H](O)[C@@]2(C)C13 (some centres not stated)	Mdm2-MdmX inh 81.2 | Mdm2-MdmX conf 57.7 | FLuc counter inactive
COc1ccc2c(c1OC)CN1CCc3cc4c(cc3C1C2)OCO4 (configuration not stated)	none
CCn1c(=O)cc(SCC(=O)N2CCC3(CC2)OCCO3)c2ccccc21	Mdm2-MdmX inh 53.0 | Mdm2-MdmX conf inactive
CCCCNC(=O)c1c(N)n(CCCOC)c2nc3ccccc3nc12	Apaf-1 inh 90 | Apaf-1 inh conf 50 | Rh110 interf inh inactive | Fluor interf inh inactive
CCCCn1c(O)c(/C(CC)=N/N2CCCCC2c2cccnc2)c(=O)[nH]c1=S (configuration not stated)	none
O=c1c2ccccc2[se]n1-c1ccccc1	Mdm2-MdmX inh 59.1 | Mdm2-MdmX conf inactive
COc1ccc(Cn2c(N)c(C(=O)NCc3ccco3)c3nc4ccccc4nc32)cc1OC	Apaf-1 inh 66 | Apaf-1 inh conf inactive | Rh110 interf inh inactive
CC(=O)OC1=CC[C@H]2[C@@H]3CC[C@H]4C[C@H](OC(C)=O)[C@@H](OC(C)=O)C[C@]4(C)[C@H]3CC[C@]12C	none
OC[C@@H](O)CCl	none
COCCNC(=O)c1c(NC(=O)c2ccc(Br)o2)n(Cc2ccccc2)c2nc3ccccc3nc12	Apaf-1 inh 67 | Apaf-1 inh conf inactive | Rh110 interf inh inactive
C=C[C@@H]1C2=CCOC(=O)C2=CO[C@H]1O[C@@H]1O[C@H](CO)[C@@H](O)[C@H](O)[C@H]1O	none
Cc1cc(O)c2c3c(c(=O)oc2c1)CCC(C)C3 (configuration not stated)	none
COCCCNC(=O)c1c(NC(=O)c2ccco2)n(Cc2ccccc2)c2nc3ccccc3nc12	Apaf-1 inh 71 | Apaf-1 inh conf inactive | Rh110 interf inh inactive | Fluor interf inh inactive
COc1ccc(C2c3c(nc(C)[nH]c3=O)Oc3c2c(=O)oc2ccccc32)cc1 (configuration not stated)	none
CCCCCCn1c(=O)c(C(=O)Nc2cccc(C)n2)c(O)c2ccccc21	none
Cc1ccc(C2C(=O)NC(=O)NC2=O)cc1	none
COC(=O)c1c(N)n(Cc2ccc(OC)cc2)c2nc3ccccc3nc12	none
CC1=NN=C(c2ccc(N)cc2)c2cc3c(cc2C1)OCO3	none
CC(C)CNC(=O)c1c(N)n(Cc2ccc3c(c2)OCO3)c2nc3ccccc3nc12	Apaf-1 inh 96, Mdm2-MdmX inh 61 | Mdm2-MdmX conf inactive | Apaf-1 inh conf inactive | Rh110 interf inh inactive
CC(C)CNC(=O)c1c(N)n(Cc2ccco2)c2nc3ccccc3nc12	Apaf-1 inh 45 | Apaf-1 inh conf inactive | Rh110 interf inh inactive
N=Cc1c(O)n(-c2ccccc2)c(=O)n(-c2ccccc2)c1=O	none
O=C(c1ccco1)c1cn(Cc2ccc(Cl)cc2)c2ccccc12	Mdm2-MdmX inh 51.3 | Mdm2-MdmX conf inactive | FLuc counter 68.5
COC(=O)C1=C(c2ccc3ccccc3c2)C[C@@H]2CC[C@H]1N2C(=O)N1CCCCC1	none
COC(=O)C1=C(c2cc3ccccc3s2)C[C@@H]2CC[C@H]1N2C(=O)N1CCC(O)CC1	none
CC(C)(C)n1cccc1/C=C1\C(=O)NC(=O)N(c2ccccc2)C1=O	none
